One may read the IC50 as the midpoint of a concentration-inhibition curve.

The values that follow come from ChEMBL document CHEMBL4270576, “Discovery of a benzenesulfonamide-based dual inhibitor of microsomal prostaglandin E2 synthase-1 and 5-lipoxygenase that favorably modulates lipid mediator biosynthesis in inflammation” (Eur J Med Chem, 2018).

Active and inactive are the calls of the source. No cut-off for these calls is given here.

Data set [1] concerns the target T1, Cytosolic phospholipase A2 (Homo sapiens) (UniProt P47712).
T1 sequence (whole entry): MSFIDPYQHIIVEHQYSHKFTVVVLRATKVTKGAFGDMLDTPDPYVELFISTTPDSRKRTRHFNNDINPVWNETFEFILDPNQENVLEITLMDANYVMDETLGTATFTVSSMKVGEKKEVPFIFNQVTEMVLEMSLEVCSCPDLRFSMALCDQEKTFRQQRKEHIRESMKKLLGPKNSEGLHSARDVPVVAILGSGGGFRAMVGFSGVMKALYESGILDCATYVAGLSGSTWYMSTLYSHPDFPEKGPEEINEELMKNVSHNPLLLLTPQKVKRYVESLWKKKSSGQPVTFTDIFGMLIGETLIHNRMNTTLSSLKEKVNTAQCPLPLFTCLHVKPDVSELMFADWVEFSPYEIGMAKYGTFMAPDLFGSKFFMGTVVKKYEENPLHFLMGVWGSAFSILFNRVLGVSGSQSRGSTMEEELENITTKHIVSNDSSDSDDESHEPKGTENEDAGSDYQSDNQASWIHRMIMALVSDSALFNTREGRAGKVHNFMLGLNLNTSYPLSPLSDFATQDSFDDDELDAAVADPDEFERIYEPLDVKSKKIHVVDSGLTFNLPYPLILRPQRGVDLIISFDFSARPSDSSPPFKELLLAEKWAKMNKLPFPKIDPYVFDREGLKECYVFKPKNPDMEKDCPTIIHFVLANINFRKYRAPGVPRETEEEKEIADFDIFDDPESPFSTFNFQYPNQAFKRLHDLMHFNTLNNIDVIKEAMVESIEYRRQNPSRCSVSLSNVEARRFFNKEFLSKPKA
The data set can be described thus: Inhibition of cPLA2alpha-mediated [3H]-arachidonic acid release in Ca2+ ionophore A23187-stimulated human neutrophils at 10 uM preincubated for 15 mins followed by Ca2+ ionophore A23187 stimulation measured after 5 mins by scintillation counting method. An outline of the steps:
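Neutrophils (1 × 10^7) labelled with 5 nM [3H]-AA for 120 min at 37 °C, washed with fatty-acid-free BSA buffer, pre-incubated 15 min at 37 °C with compound or 0.1% DMSO, then stimulated with 2.5 µM A23187 for 5 min. Released [3H]-AA in supernatant counted by liquid scintillation; n=3-4.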

Data set [2] concerns the target T2, Polyunsaturated fatty acid 5-lipoxygenase (Homo sapiens, UniProt P09917).
T2 sequence (P09917 whole entry): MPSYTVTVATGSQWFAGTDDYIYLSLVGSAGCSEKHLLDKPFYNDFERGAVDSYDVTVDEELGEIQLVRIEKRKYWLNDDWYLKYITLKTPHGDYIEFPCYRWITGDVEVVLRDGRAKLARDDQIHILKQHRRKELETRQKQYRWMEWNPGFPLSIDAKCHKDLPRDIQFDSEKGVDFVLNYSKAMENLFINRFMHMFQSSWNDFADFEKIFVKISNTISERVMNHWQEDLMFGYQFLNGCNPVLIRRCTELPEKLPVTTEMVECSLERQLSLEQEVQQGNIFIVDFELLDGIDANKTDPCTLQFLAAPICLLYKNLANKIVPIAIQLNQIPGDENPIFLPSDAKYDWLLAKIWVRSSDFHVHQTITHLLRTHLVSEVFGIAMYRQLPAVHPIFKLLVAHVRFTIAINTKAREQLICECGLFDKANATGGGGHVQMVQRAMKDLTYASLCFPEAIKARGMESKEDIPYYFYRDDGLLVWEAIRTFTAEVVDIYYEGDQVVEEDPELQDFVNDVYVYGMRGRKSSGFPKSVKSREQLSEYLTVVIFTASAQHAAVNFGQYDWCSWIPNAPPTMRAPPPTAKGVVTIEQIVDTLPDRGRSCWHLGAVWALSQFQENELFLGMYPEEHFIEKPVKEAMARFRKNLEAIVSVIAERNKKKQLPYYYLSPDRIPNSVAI
The data set can be described thus: Inhibition of recombinant human 5-LO expressed in Escherichia coli BL21 (DE3) using arachidonic acid as substrate preincubated for 10 mins followed by CaCl2 and substrate addition measured after 10 mins by RP-HPLC analysis. A digest of the protocol: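 Human recombinant 5-LO from E. coli BL21(DE3), ATP-agarose semi-purified (0.5 µg/ml), pre-incubated with compound or 0.1% DMSO at 4 °C. It was pre-warmed 30 s at 37 °C, then started with 2 mM CaCl2 plus 20 µM AA. Stopped after 10 min with ice-cold methanol; products by RP-HPLC. Residual activity at 10 µM; IC50 from 4-5 concentrations; n=3-4.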

Data set [3] deals with Cyclooxygenase (Homo sapiens, UniProt P35354+P23219). Kind of data set: Modulation of COX1/2-mediated 11-HEPE level in human M2 macrophages derived from IL4-polarized human monocyte derived macrophages at 3 uM preincubated for 15 mins followed by Escherichia coli (O6:K2:H1) challenge for 90 mins by LC-MS/MS analysis. The format is ADME. The note with it: 1.5 h. A digest of the protocol:
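Monocytes differentiated 6 days with M-CSF (20 ng/ml), then polarized 48 h with IL-4 20 ng/ml (M2). Cells (2 × 10^6) in PBS/1 mM CaCl2 pre-incubated 15 min at 37 °C with 3 µM compound or 0.1% DMSO, then challenged with E. coli O6:K2:H1 (1:50) for 90 min. Lipid mediators extracted by SPE with deuterated internal standards and quantified by UPLC-MS/MS as % of vehicle.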

Data set [4] deals with T3, Polyunsaturated fatty acid 5-lipoxygenase (Homo sapiens) (UniProt P09917).
T3 sequence (whole entry): T2 sequence (P09917 whole entry)
The data set can be described thus: Inhibition of recombinant human 5-LO expressed in Escherichia coli BL21 (DE3) using 2.5 to 80 uM arachidonic acid as substrate […] followed by CaCl2 and substrate addition measured after 10 mins by RP-HPLC analysis.

Data set [5] deals with T3, Polyunsaturated fatty acid 5-lipoxygenase (Homo sapiens). Kind of data set: Inhibition of 5-LO in human M1 macrophages derived from LPS/IFNgamma-polarized human monocyte derived macrophages assessed as effect on 5-HEPE level at 3 uM preincubated for 15 mins followed by Escherichia coli (O6:K2:H1) challenge for 90 mins by LC-MS/MS analysis. Details: scale not given: the % may be the effect or the level left. A digest of the protocol:
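Monocytes differentiated 6 days with GM-CSF (20 ng/ml) in RPMI/10% FCS, then polarized 48 h with LPS 100 ng/ml plus IFN-γ 20 ng/ml (M1). Cells (2 × 10^6) in PBS with 1 mM CaCl2 pre-incubated 15 min at 37 °C with 3 µM compound or 0.1% DMSO, then E. coli O6:K2:H1 (1:50) for 90 min. Methanol with deuterated standards added; SPE; UPLC-MS/MS; expressed as % of vehicle.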

As to `O=C(O)c1ccc(N(Cc2cccc(OCc3ccccc3)c2)S(=O)(=O)c2ccc(-c3ccccc3)cc2)cc1`, the inhibition entry in data set [1] is “inactive”. For the same compound, the IC50 in data set [2] amounted to 2300 nM. Besides, the Activity in data set [3] was 107%; in data set [5], 23%. Further, in data set [4], the inhibition result was “Active”.
